Test results taken from publication PMC9826232 (Chemmedchem, 2022).

How the values were obtained:
pErk in A375 cells = assay: HTRF assay of downstream phosphorylation, pErk in A375; assay type: cell-based; settings: Homo sapiens, A-375, read-out: pErk IC50
H358 (G12 C) = assay: CellTiter-Glo cell viability assay, H358; assay type: cell-based; settings: Homo sapiens, NCI-H358, 72 h, read-out: Cellular activity IC50, H358 (G12 C)
Outline: (§1)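 Cells seeded, then held 24 h at 37 °C/5 % CO2 before test compound in DMSO was added at various concentrations. Plates were incubated a further 72 h at 37 °C, 5 % CO2, humidified. Controls were DMSO vehicle and 10 μM staurosporine. CellTiter-Glo reagent was added at equal volume to the medium, then 2 min shaking and 10 min at room temperature before luminescence (ATP) reading. IC50 from dose-response fit; plates accepted only if Z' ≥0.5, from 16 control values each.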

[1] = Control assay for nucleotide exchange assay; settings: 3 mM compound; percent of control
A549 (G12S) = assay: CellTiter-Glo cell viability assay, A549; assay type: cell-based; settings: Homo sapiens, A549, 72 h, read-out: Cellular activity IC50, A549 (G12S)
Outline: as §1

tErk in A375 cells = assay: HTRF assay, tErk in A375; assay type: cell-based; settings: Homo sapiens, A-375, read-out: tErk IC50
tAkt in A375 cells = assay: HTRF assay, tAkt in A375; assay type: cell-based; settings: Homo sapiens, A-375, read-out: tAkt IC50
K‐Ras(G12D) = K‐Ras(G12D) (Homo sapiens, UniProt P01116, G12D); assay: Nucleotide exchange assay; assay type: biochemical
Chain of K‐Ras(G12D) (P01116 1-188 isoform P01116-2 G12D): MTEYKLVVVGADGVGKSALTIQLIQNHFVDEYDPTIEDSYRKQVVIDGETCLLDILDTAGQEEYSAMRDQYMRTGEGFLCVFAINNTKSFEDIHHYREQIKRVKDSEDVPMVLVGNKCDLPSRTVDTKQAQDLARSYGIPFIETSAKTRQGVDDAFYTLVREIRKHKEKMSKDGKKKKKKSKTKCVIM
Outline: (§2)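 SOS1 (final 30.2 nM for G12D, 4.6 nM for wild type) and GTP (1 μM final) follow. Incubated overnight at room temperature, then GDP detection reagent for 1 h. Luminescence read; IC50 from sigmoidal curves.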

pAkt in SNU‐1 cells = assay: HTRF assay of downstream phosphorylation, pAkt in SNU-1; assay type: cell-based; settings: Homo sapiens, SNU1, read-out: pAkt IC50
Outline: (§3)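 Test compound was given as a 3-fold 8-point series, top 330 μM final, 1 % DMSO, for 1 h. EGF at 3 nM final was then added for 15 min. Cells were lysed 30 min at room temperature. TR-FRET antibody detection followed after 20 h at room temperature; read-out gave IC50.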

K‐Ras wild type protein = K‐Ras wild type protein (Homo sapiens, UniProt P01116); assay: Nucleotide exchange assay; assay type: biochemical
Chain of K‐Ras wild type protein (P01116 1-188 isoform P01116-2): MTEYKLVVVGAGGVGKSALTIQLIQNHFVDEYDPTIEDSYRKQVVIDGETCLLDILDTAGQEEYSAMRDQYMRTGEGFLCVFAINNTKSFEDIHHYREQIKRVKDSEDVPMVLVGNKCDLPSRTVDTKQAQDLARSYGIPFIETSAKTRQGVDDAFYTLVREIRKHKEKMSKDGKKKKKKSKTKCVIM
Outline: as §2

[2] = Stability in cell culture medium; assay type: in vitro ADME; settings: for stability in cell culture medium: 24 h
(GTP)K‐Ras4B = (GTP)K‐Ras4B (Homo sapiens, UniProt P01116); assay: MST; assay type: binding
Chain of (GTP)K‐Ras4B (P01116 1-188 isoform P01116-2): as above

HCT15 (G13D) = assay: CellTiter-Glo cell viability assay, HCT15; assay type: cell-based; settings: Homo sapiens, HCT-15, 72 h, read-out: Cellular activity IC50, HCT15 (G13D)
Outline: as §1

tErk in SNU‐1 cells = assay: HTRF assay, tErk in SNU-1; assay type: cell-based; settings: Homo sapiens, SNU1, read-out: tErk IC50
Outline: as §3

NCI‐H441 (G12 V) = assay: CellTiter-Glo cell viability assay, NCI-H441; assay type: cell-based; settings: Homo sapiens, NCI-H441, 72 h, read-out: Cellular activity IC50, NCI‐H441 (G12 V)
Outline: as §1

(GDP)K‐Ras4B = (GDP)K‐Ras4B (Homo sapiens, UniProt P01116); assay: MST; assay type: binding
Chain of (GDP)K‐Ras4B (P01116 1-188 isoform P01116-2): as above

tAkt in SNU‐1 cells = assay: HTRF assay, tAkt in SNU-1; assay type: cell-based; settings: Homo sapiens, SNU1, read-out: tAkt IC50
Outline: as §3

pAkt in A375 cells = assay: HTRF assay of downstream phosphorylation, pAkt in A375; assay type: cell-based; settings: Homo sapiens, A-375, read-out: pAkt IC50
SNU‐1 (G12D) = assay: CellTiter-Glo cell viability assay, SNU-1; assay type: cell-based; settings: Homo sapiens, SNU1, 72 h, read-out: Cellular activity IC50, SNU‐1 (G12D)
Outline: as §1

[3] = Stability in human plasma solution; assay type: in vitro ADME; settings: over 24 h
pErk in SNU‐1 cells = assay: HTRF assay of downstream phosphorylation, pErk in SNU-1; assay type: cell-based; settings: Homo sapiens, SNU1, read-out: pErk IC50
Outline: as §3

K‐Ras4B = K‐Ras4B (Homo sapiens, UniProt P01116); assay: NMR titration experiments; assay type: binding
Chain of K‐Ras4B (P01116 1-188 isoform P01116-2): as above
Outline: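 GDP-bound K-Ras4B was titrated with test compound and followed by NMR chemical shift perturbation; KD derived from the titration.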

[4] = test system: Ras mutant tumor cell lines; assay: Tumor cell assays, all tested cell lines; assay type: cell-based; settings: read-out: IC50 values for all tested cell lines
Outline: as §1

## Oc1ccc(C(=NOCc2ccccc2)c2ccc(O)cc2)cc1 [compound 11, Bis(4‐hydroxyphenyl)methanone‐O‐benzyl oxime]
pErk in A375 cells
  IC50: 48.8 µM
H358 (G12 C)
  IC50: 58.6 ± 0.5 µM
[1]
  WT %CRTL (3 mM): 98%
A549 (G12S)
  IC50: 54.3 ± 3.6 µM
tErk in A375 cells
  IC50: 77.2 µM
tAkt in A375 cells
  IC50: 749 µM
K‐Ras(G12D)
  IC50: 431 ± 22 µM
pAkt in SNU‐1 cells
  IC50: 47.7 µM
K‐Ras wild type protein
  IC50: 1330 ± 343 µM
[2]
  stability in cell culture medium: completely stable
(GTP)K‐Ras4B
  Kd: 602 µM
HCT15 (G13D)
  IC50: 43.9 ± 1.8 µM
tErk in SNU‐1 cells
  IC50: > 1000 µM
NCI‐H441 (G12 V)
  IC50: 62.2 ± 4.8 µM
(GDP)K‐Ras4B
  Kd: 89 µM
tAkt in SNU‐1 cells
  IC50: 475 µM
pAkt in A375 cells
  IC50: > 1000 µM
SNU‐1 (G12D)
  IC50: 41.7 ± 4.2 µM
[3]
  stability in human plasma solution: 92%
pErk in SNU‐1 cells
  IC50: 218 µM

## O=C(c1nc2cc(O)ccc2[nH]1)c1cc2cccc(O)c2o1 [compound 13, (5‐Hydroxy‐1H‐benzo[d]imidazol‐2‐yl)(7‐hydroxybenzofuran‐ 2‐yl)methanone]
K‐Ras(G12D)
  IC50: 409 ± 32 µM
K‐Ras wild type protein
  IC50: 334 ± 5 µM
NCI‐H441 (G12 V)
  IC50: 54.5 ± 0.2 µM
SNU‐1 (G12D)
  IC50: 52.7 ± 0.3 µM

## O=C(c1nc2cccc(O)c2[nH]1)c1cc2cccc(O)c2o1 [compound 12, (7‐Hydroxy‐1H‐benzimidazol‐2‐yl)‐(7‐hydroxybenzofuran‐2‐yl)methanon]
H358 (G12 C)
  IC50: 37.7 ± 1.3 µM
[1]
  WT %CRTL (3 mM): 75%
A549 (G12S)
  IC50: 45.3 ± 1.5 µM
K‐Ras(G12D)
  IC50: 340 ± 72 µM
K‐Ras4B
  Kd: 500 ± 100 µM
K‐Ras4B; NMR titration KD ratio versus DHBP
  fold stronger binding to K‐Ras4B than DHBP: 18 fold
K‐Ras wild type protein
  IC50: 1100 ± 381 µM
(GTP)K‐Ras4B
  Kd: 34 µM
HCT15 (G13D)
  IC50: 37.7 ± 0.4 µM
NCI‐H441 (G12 V)
  IC50: 47.4 ± 3 µM
(GDP)K‐Ras4B
  Kd: 59 µM
SNU‐1 (G12D)
  IC50: 34.5 ± 2.1 µM

## Oc1ccc(C(=NNc2ccc(C(F)(F)F)cc2)c2ccc(O)cc2)cc1 [7 e, 4,4′‐((2‐(4‐(Trifluoromethyl)phenyl)‐hydrazinylidene)methylene)diphenol]
pErk in A375 cells
  IC50: > 1000 µM
H358 (G12 C)
  IC50: 15.1 ± 1.2 µM
[1]
  WT %CRTL (3 mM): 90%
A549 (G12S)
  IC50: 11.9 ± 0.7 µM
tErk in A375 cells
  IC50: > 1000 µM
tAkt in A375 cells
  IC50: > 1000 µM
K‐Ras(G12D)
  IC50: 628 ± 170 µM
pAkt in SNU‐1 cells
  IC50: 431 µM
K‐Ras wild type protein
  IC50: 1070 ± 312 µM
[2]
  stability in cell culture medium: completely stable
HCT15 (G13D)
  IC50: 12.5 ± 1.4 µM
tErk in SNU‐1 cells
  IC50: > 1000 µM
NCI‐H441 (G12 V)
  IC50: 13.4 ± 2.7 µM
tAkt in SNU‐1 cells
  IC50: > 1000 µM
pAkt in A375 cells
  IC50: > 1000 µM
SNU‐1 (G12D)
  IC50: 16.7 ± 1.9 µM
pErk in SNU‐1 cells
  IC50: 520 µM

## Oc1ccc(C(=NNc2ccc(Cl)cc2)c2ccc(O)cc2)cc1 [7 d, 4,4′‐((2‐(4‐Chlorophenyl)hydrazinylidene)‐methylene)diphenol]
H358 (G12 C)
  IC50: 40.2 ± 1 µM
[1]
  WT %CRTL (3 mM): 84%
A549 (G12S)
  IC50: 30.1 ± 9 µM
K‐Ras(G12D)
  IC50: 475 µM
[4]
  IC50: 20 to 30 µM
K‐Ras wild type protein
  IC50: 1300 ± 417 µM
[2]
  cell culture medium stability: 0.4%
HCT15 (G13D)
  IC50: 27.4 ± 4.5 µM
NCI‐H441 (G12 V)
  IC50: 29.3 ± 4.1 µM
SNU‐1 (G12D)
  IC50: 31.2 ± 6.8 µM

## Oc1ccc(C(=NNc2ccc(F)cc2)c2ccc(O)cc2)cc1 [7 c, 4,4′‐((2‐(4‐Fluorophenyl)hydrazinylidene)‐methylene)diphenol]
pErk in A375 cells
  IC50: 415 µM
H358 (G12 C)
  IC50: 33.7 ± 0.6 µM
[1]
  WT %CRTL (3 mM): 83%
A549 (G12S)
  IC50: 28.7 ± 4.7 µM
tErk in A375 cells
  IC50: 491 µM
tAkt in A375 cells
  IC50: > 1000 µM
K‐Ras(G12D)
  IC50: 413 ± 28 µM
pAkt in SNU‐1 cells
  IC50: 95.3 µM
[4]
  IC50: 20 to 30 µM
K‐Ras wild type protein
  IC50: 1040 ± 427 µM
[2]
  cell culture medium stability: 2.2%
HCT15 (G13D)
  IC50: 17.6 ± 13.4 µM
tErk in SNU‐1 cells
  IC50: > 550 µM
NCI‐H441 (G12 V)
  IC50: 24.7 ± 8.3 µM
tAkt in SNU‐1 cells
  IC50: > 1000 µM
pAkt in A375 cells
  IC50: > 1000 µM
SNU‐1 (G12D)
  IC50: 23.7 ± 14.4 µM
pErk in SNU‐1 cells
  IC50: 455 µM

## O=S(=O)(NN=C(c1ccc(O)cc1)c1ccc(O)cc1)c1ccccc1 [8 a, N′‐(bis(4‐hydroxyphenyl)methylene)benzene‐sulfonohydrazide]
H358 (G12 C)
  IC50: 109 ± 3 µM
[1]
  WT %CRTL (3 mM): 91%
A549 (G12S)
  IC50: 105 ± 2 µM
K‐Ras(G12D)
  IC50: 1310 ± 389 µM
K‐Ras wild type protein
  IC50: 1030 ± 371 µM
HCT15 (G13D)
  IC50: 113 ± 13 µM
NCI‐H441 (G12 V)
  IC50: 157 ± 54 µM
SNU‐1 (G12D)
  IC50: 92.1 ± 12 µM

## O=S(=O)(NN=C(c1ccc(O)cc1)c1ccc(O)cc1)c1ccc(Br)cc1 [8 d, N′‐(bis(4‐hydroxyphenyl)methylene)‐4‐bromobenzenesulfonohydrazide]
H358 (G12 C)
  IC50: 82.8 ± 8.4 µM
[1]
  WT %CRTL (3 mM): 93%
A549 (G12S)
  IC50: 91.8 ± 7.4 µM
K‐Ras(G12D)
  IC50: 850 ± 120 µM
K‐Ras wild type protein
  IC50: 2220 ± 519 µM
HCT15 (G13D)
  IC50: 96.6 ± 14.5 µM
NCI‐H441 (G12 V)
  IC50: 105 ± 8 µM
SNU‐1 (G12D)
  IC50: 88.7 ± 23.9 µM
